Laboratory results reported in ChEMBL document CHEMBL1143381 (J Med Chem, 2009).
Calls of active or inactive are those of the source. The calls are words filed in the database; no cut-off is given here.

Key:
K562 [1] = experiment: Reversal of P-glycoprotein-mediated multidrug resistance in human anthracycline-resistant K562 cells assessed as drug level causing 50% increase in nuclear concentration of pirarubicin by spectrofluorimetry; format: cell-based
In short: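 K562/DOX cells were grown in RPMI 1640 with 10% FCS at 37 °C, 5% CO2, and kept resistant by a monthly 3-day exposure to 400 nM doxorubicin. Cultures were started at 5 × 10^5 cells/mL and used 24 h later. Pirarubicin uptake was followed as fluorescence decrease at 590 nm (ex 480 nm) in 2 mL buffer at 37 °C.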

K562 [2] = experiment: Potentiation of doxorubicin-induced growth inhibition in human doxorubicin-resistant K562 cells expressing Pgp at 3 uM after 72 hrs by MTT assay; format: functional, cell-based
In short: (§1)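 MTT assay: cells seeded at 3000/well with doxorubicin (0.001–0.1 µM in K562; 0.1–10 µM in K562/DOX), alone or with modulator, for 72 h at 37 °C. Doxorubicin IC50 is the 50% drop in MTT conversion versus untreated cells, read from plots. RF is the IC50 without modulator divided by the IC50 with modulator. Values are mean ± SE of ≥3 runs, or mean of two runs, in quadruplicate cultures.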

K562 [3] = experiment: Potentiation of doxorubicin-induced growth inhibition in human doxorubicin-resistant K562 cells expressing Pgp at 1 uM after 72 hrs by MTT assay; format: functional, cell-based; in short: as §1
K562 [4] = experiment: Cytotoxicity against human doxorubicin-resistant K562 cells expressing Pgp assessed as cell viability by trypan blue exclusion assay; format: functional
K562 [5] = experiment: Cytotoxicity against human doxorubicin-resistant K562 cells expressing Pgp after 72 hrs by MTT assay; format: functional, cell-based; conditions: K562, 72 h; in short: as §1
K562 [6] = experiment: Cytotoxicity against human doxorubicin-sensitive K562 cells after 72 hrs by MTT assay; format: functional, cell-based; conditions: K562, 72 h; in short: as §1

Q: How did the Activity (K562 [1]) turn out when `COc1ccc(C(C#N)(CCCNCc2c3ccccc3cc3ccccc23)C(C)C)cc1OC` (configuration not stated) was run?
A: 0.05 µM

Q: Which results are given for `COc1ccc(CCN(C)CCCC(C#N)(c2ccc(OC)c(OC)c2)C(C)C)cc1OC` (configuration not stated)?
A: Activity (K562 [2]): Active; Activity (K562 [3]): Active; Activity (K562 [4]): >95%

Q: With `COc1cccc2c1C(=O)c1c(O)c3c(c(O)c1C2=O)C[C@@](O)(C(=O)CO)C[C@@H]3O[C@H]1C[C@H](N)[C@H](O)[C@H](C)O1` [DOXORUBICIN] as the compound, how does the IC50 (K562 [5]) read?
A: 2.84 µM

Q: What about the IC50 (K562 [6]) of the same compound?
A: 0.032 µM

Q: For `COc1cc(C(=O)OCCCN(C)CCCOC(=O)c2c3ccccc3cc3ccccc23)cc(OC)c1OC`, which Activity (K562 [1]) is on record?
A: 0.6 µM
